Shown are actives, neighbours in structure and some others; about 3.7% of the full set was active somewhere.
KCNQ1 inh – human KCNQ1 channel inhibition. actives 1.3% (n = 310,000). P51787. B-score at 10 µM. CHO-K1 KCNQ1, FluxOR thallium flux fluorescence; hits give high values;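 active = compounds whose thallium flux B-score, printed positive for inhibition, exceeds three library SD while starting fluorescence stays within three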;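 also: channel opened by potassium depolarization with thallium stimulus after 20 min compound exposure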
KCNK9 inh – inhibitors of human KCNK9 two-pore domain potassium channel; Q9NPC2; HEK293 KCNK9, FluxOR thallium flux fluorescence; hits give low values; B-score at 10 µM; actives 1.2% (n = 310,000); AID 488922;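 active = ratio B-score over 3 SD below the library mean, with starting fluorescence within 5 SD of its mean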;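 also: negative B-score means less thallium flux so channel inhibition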
Target sequence (Q9NPC2 whole entry, looked up, the tested form may be a part): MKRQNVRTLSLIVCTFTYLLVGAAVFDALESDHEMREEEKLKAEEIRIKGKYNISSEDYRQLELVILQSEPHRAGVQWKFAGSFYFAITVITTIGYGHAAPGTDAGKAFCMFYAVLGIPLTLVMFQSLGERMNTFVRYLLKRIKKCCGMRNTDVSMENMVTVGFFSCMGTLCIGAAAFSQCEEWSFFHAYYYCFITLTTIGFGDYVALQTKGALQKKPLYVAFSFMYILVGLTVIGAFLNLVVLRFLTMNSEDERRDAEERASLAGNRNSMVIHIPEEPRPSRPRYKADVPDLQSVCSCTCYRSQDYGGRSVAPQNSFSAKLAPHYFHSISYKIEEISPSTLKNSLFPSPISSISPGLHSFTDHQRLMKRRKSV
KCNQ1 act – potentiators or activators of human KCNQ1 potassium channel | P51787 | CHO-K1 KCNQ1, thallium flux FluxOR fluorescence; hits give high values | B-score at 10 µM | actives 0.35% (n = 310,000) | AID 2648;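 active = fluorescence ratio B-score, a plate-corrected score, at least three library SD, with initial intensity B-score within 5 SD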
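assay system = KCNQ1-transfected CHO-K1 cells | medium = assay buffer with matched DMSO | probe or stimulus = depolarizing K+/Tl+ stimulus, K2SO4 and Tl2SO4 each 12.5 mM in 5x stock | dosing = single dose | incubation = dye 90 min, compound 20 min, room temperature | detection = kinetic FluxOR fluorescence, 10 s baseline plus 110 s post-stimulus | evaluation = ratio B score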
KCNK3 inh – human KCNK3 channel inhibition, primary screen; CHO-KCNK3 thallium flux, FluxOR fluorescence; hits give low values; B-score at 10 µM; actives 0.84% (n = 340,000);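 active = B-score under library mean minus 4 SD, starting fluorescence ratio at most library mean plus 5 SD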;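 also: more negative B-score means stronger inhibition of thallium flux through KCNK3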
hERG rescue – shields human hERG channel from block by proarrhythmic agents. Q12809. CHO-hERG, FluxOR thallium flux, dofetilide IC70 present. activation (rescue from dofetilide block), less the hit threshold, % at 10 µM. actives 0.51% (n = 310,000). AID 1511;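 active = activation above the mean of controls blocked by dofetilide plus 5 SD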;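 also: thallium influx through hERG after potassium depolarization seen as dye fluorescence rise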
Kir21 block – Kir2.1 (mouse) channel inhibition | P35561 | HEK293-Kir2.1, FluxOR thallium flux fluorescence; hits give low values | B-score at 10 µM | actives 0.85% (n = 310,000);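 active = fluorescence ratio B-score at or below minus 3 SD of library scores, with starting-brightness B-score within 2 SD, cut at about -4.2 in these data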;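 also: channel flux triggered by added potassium and thallium sulfate stimulus; B-score of peak minus minimum fluorescence over baseline after thallium stimulus; more negative B-score means stronger Kir2.1 block with less thallium influx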
KCNK9 inh conf – human KCNK9 inhibitor confirmation; shares compounds with KCNK9 inh; HEK293 KCNK9 cells, FluxOR thallium flux fluorescence; inhibition, % at 10 µM; actives 43% (n = 4,900); AID 492992;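 active = thallium signal inhibited by more than 5 SD of the compound-free buffer control wells, on both duplicate plates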
Kir2-1 spec – tests whether KCNK9 modulators also affect mouse Kir2.1 | AID 492993 | inhibition, % at 10 µM | Kir2.1 cells, FluxOR thallium flux fluorescence | actives 4% (n = 4,900) | shares compounds with KCNK9 inh;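 active = thallium signal drop more than 5 SD beyond the mean of the no-compound control wells, seen in both duplicate plates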;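 also: signal is fluorescence rise after thallium addition divided by baseline fluorescence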
HEK293 Tl ctr – non-induced cell nonspecific activity of KCNK9 modulators; shares compounds with KCNK9 inh; non-induced KCNK9-HEK293, FluxOR thallium flux; inhibition, % at 10 µM; actives 40% (n = 4,900); AID 492997;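 active = thallium signal drop beyond 5 SD of the untreated control mean, on both duplicate plates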
KCNK3 inh conf – confirmation of human KCNK3 two-pore domain potassium channel inhibitors. ratio percent of control, % at 10 µM. actives 99% (n = 2,400). shares compounds with KCNK3 inh. CHO-KCNK3 thallium flux, FluxOR fluorescence; 0% buffer, 100% carvedilol maximal block;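 active = ratio percent of control, averaged over triplicates, above buffer control mean plus 5 SD, cut at about 64% in these data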;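 also: ratio is the fluorescence rise from min to max over baseline after thallium stimulus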
KCNK3 noninduced – KCNK3 inhibitor counter-screen hit in non-induced cells | actives 40% (n = 2,400) | shares compounds with KCNK3 inh | AID 651747 | non-induced KCNK3 parental cells, FluxOR thallium flux; hits give low values | thallium flux ratio (lower = more inhibition) at 10 µM;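 active = thallium flux ratio, averaged over three wells, more than 5 SD below the buffer control mean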;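 also: host cells are CHO cells without KCNK3 induction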
Hits are given with their value.

For COC(=O)c1nn(-c2ccccc2)c(-c2ccccc2)c1C(=O)c1ccccc1 the results were KCNQ1 inh inactive, KCNK9 inh -9.41, KCNQ1 act inactive, KCNK3 inh -8.86, hERG rescue inactive, Kir21 block inactive, KCNK9 inh conf 48.0%, Kir2-1 spec inactive, HEK293 Tl ctr inactive, KCNK3 inh conf 106.3 and KCNK3 noninduced inactive.
`CC(C)Cn1c2c(c(O)c(C(=O)Nc3ncccc3O)c1=O)CCCC2` gave KCNQ1 inh inactive, KCNK9 inh -9.7, KCNQ1 act inactive, KCNK3 inh inactive, hERG rescue inactive, Kir21 block inactive, KCNK9 inh conf 55%, Kir2-1 spec inactive and HEK293 Tl ctr 40%.
Screening O=c1cc(N2CCCCC2)c(-c2ccccc2)nn1Cc1ccccc1Cl returned KCNQ1 inh inactive, KCNK9 inh -17.7, KCNQ1 act inactive, KCNK3 inh -9.07, hERG rescue inactive, Kir21 block inactive, KCNK9 inh conf 38.0%, Kir2-1 spec inactive, HEK293 Tl ctr 37.5%, KCNK3 inh conf 112.3 and KCNK3 noninduced inactive.
Screening Cc1c(C)n(C(=O)CN2CCN(c3ccccc3)CC2)c2ccccc12 returned KCNQ1 inh inactive, KCNK9 inh inactive, KCNQ1 act inactive, KCNK3 inh -10, hERG rescue inactive, Kir21 block inactive, KCNK9 inh conf inactive, Kir2-1 spec inactive, HEK293 Tl ctr inactive, KCNK3 inh conf 83.0 and KCNK3 noninduced inactive.
Screening CCc1ccc2c(COC(=O)C3CC(=O)N(CCc4ccccc4)C3)cc(=O)oc2c1 (stereo not drawn) returned KCNK3 inh inactive.
For COc1cc(NC(=O)CN2C(=O)COc3ccc(S(=O)(=O)N4CCCC4)cc32)cc(OC)c1 the results were KCNQ1 inh inactive, KCNK9 inh -11.4, KCNQ1 act inactive, KCNK3 inh -11.4, hERG rescue inactive, Kir21 block inactive, KCNK9 inh conf 52.0%, Kir2-1 spec inactive, HEK293 Tl ctr 29.5%, KCNK3 inh conf 105.3 and KCNK3 noninduced inactive.
For O=C(Nc1ccc(Br)cc1)/C(=C/c1cccc([N+](=O)[O-])c1)NC(=O)C1CCCCC1 the results were KCNQ1 inh inactive, KCNK9 inh -9.65, KCNQ1 act inactive, KCNK3 inh -9.44, hERG rescue inactive, Kir21 block inactive, KCNK9 inh conf 50.0%, Kir2-1 spec inactive, HEK293 Tl ctr 34.5%, KCNK3 inh conf 107.3 and KCNK3 noninduced 0.148.
Screening CCOC(=O)C1CCN(C(c2cccnc2)c2c(NC(=O)c3ccco3)sc(C)c2C)CC1 (stereo not drawn) returned KCNQ1 inh inactive, KCNK9 inh -18.6, KCNQ1 act inactive, KCNK3 inh -10.7, hERG rescue inactive, Kir21 block inactive, KCNK9 inh conf 66.5%, Kir2-1 spec inactive, HEK293 Tl ctr 40.0%, KCNK3 inh conf 136.3 and KCNK3 noninduced 0.114.
Screening COc1ccc(-c2cc(C(=O)N3CCN(c4ncccn4)CC3)c3ccccc3n2)cc1OC returned KCNK3 inh inactive.
For N#Cc1c(-c2ccccc2)c(-c2ccccc2)n(Cc2ccco2)c1NC(=O)c1cccs1 the results were KCNQ1 inh 6, KCNK9 inh -12.6, KCNQ1 act inactive, KCNK3 inh -12.7, hERG rescue inactive, Kir21 block inactive, KCNK9 inh conf 57.5%, Kir2-1 spec inactive, HEK293 Tl ctr 41.5%, KCNK3 inh conf 112.0 and KCNK3 noninduced inactive.
`Cc1ccc(NC(=O)C(C)OC(=O)c2nc(Cl)ccc2Cl)cc1S(=O)(=O)N1CCOCC1` (stereo not drawn) gave KCNK3 inh inactive.
For Cc1nc2c(-c3ccc(F)cc3)c(C)nn2c(C)c1CCC(=O)N1CCC(Cc2ccccc2)CC1 the results were KCNQ1 inh inactive, KCNK9 inh -9.82, KCNQ1 act inactive, KCNK3 inh -10, hERG rescue inactive, Kir21 block inactive, KCNK9 inh conf inactive, Kir2-1 spec inactive, HEK293 Tl ctr 41.5%, KCNK3 inh conf 115.0 and KCNK3 noninduced inactive.
Screening Cc1ccccc1C1CCCN(Cc2nc(C3CC3)no2)C1 (stereo not drawn) returned KCNQ1 inh inactive, KCNK9 inh inactive, KCNQ1 act inactive, KCNK3 inh inactive, hERG rescue inactive, Kir21 block inactive, KCNK9 inh conf inactive, Kir2-1 spec inactive and HEK293 Tl ctr inactive.
Screening OC(COC(c1ccc(Cl)cc1)c1ccc(Cl)cc1)CN1CCN(c2ccccn2)CC1 (stereo not drawn) returned KCNQ1 inh inactive, KCNK9 inh inactive, KCNQ1 act inactive, KCNK3 inh inactive, hERG rescue inactive, Kir21 block inactive, KCNK9 inh conf inactive, Kir2-1 spec inactive and HEK293 Tl ctr inactive.
`CCCCCNC(=O)c1ccc2c(=O)[nH]c3c(C(=O)NCC4CCCO4)sc(=S)n3c2c1` (stereo not drawn) gave KCNQ1 inh inactive, KCNK9 inh inactive, KCNQ1 act inactive, KCNK3 inh inactive, hERG rescue inactive and Kir21 block inactive.
`COc1cc(C)ccc1OCCOCCOc1c(C)cc(C)cc1Br` gave KCNQ1 inh inactive, KCNK9 inh inactive, KCNQ1 act inactive, KCNK3 inh inactive, hERG rescue inactive, Kir21 block inactive, KCNK9 inh conf inactive, Kir2-1 spec inactive and HEK293 Tl ctr inactive.
Screening CC1CCc2sc(C(=O)NNC(=S)NC3CC3)cc2C1 (stereo not drawn) returned KCNQ1 inh inactive, KCNK9 inh inactive, KCNQ1 act inactive, KCNK3 inh inactive, hERG rescue inactive and Kir21 block inactive.
Cc1ccc(OCCOCCOc2cccc3cccnc23)c(Br)c1 was read as KCNQ1 inh inactive, KCNK9 inh inactive, KCNQ1 act inactive, KCNK3 inh inactive, hERG rescue inactive, Kir21 block inactive, KCNK9 inh conf inactive, Kir2-1 spec inactive and HEK293 Tl ctr inactive.
Screening Cc1cccc(Oc2cc(NC(=O)c3ccccc3)cc([N+](=O)[O-])c2)c1 returned KCNQ1 inh 6, KCNK9 inh -11.7, KCNQ1 act inactive, KCNK3 inh -11.6, hERG rescue inactive, Kir21 block inactive, KCNK9 inh conf 64.0%, Kir2-1 spec inactive, HEK293 Tl ctr 39.0%, KCNK3 inh conf 133.0 and KCNK3 noninduced 0.149.

Bioassay records (PubChem)
